Bridge positions count the residues as written; N and C are the ends. Square brackets hold non-standard residues; d marks the D form. Peptide text beside a SMILES is read from it. dTic = O=C(O)[C@H]1Cc2ccccc2CN1; Pen = CC(C)(S)[C@H](N)C(=O)O
Legend:
Cavia porcellus [1] = species on record: Cavia porcellus; test: Evaluated for agonist activity as percent inhibition in electrically evoked twitch height in Guinea pig ileum (GPI) at 1 uM concentration of compound; type: functional
Procedure, shortened: (§1)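 Longitudinal muscle-myenteric plexus strips from nonterminal ileum of male Hartley guinea pigs (250-500 g). Held in Krebs-bicarbonate at 37 °C under 95% O₂/5% CO₂, 1 g resting tension after 15 min unloaded equilibration. Stimulated transmurally at 0.1 Hz, 0.4 ms pulses, supramaximal voltage. Agonist twitch effect read after 3 min incubation; antagonist added 2 min before agonist. Mean ± SEM.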

Cavia porcellus [2] = species on record: Cavia porcellus; test: Evaluated for antagonist activity as the rightward fold shift of dose response curve of the known agonist PL-017 in Guinea pig ileum (GPI) at 1 uM concentration of compound; type: functional; procedure, shortened: as §1
Mus musculus = species on record: Mus musculus; test: Evaluated for agonist activity as percent inhibition in electrically evoked twitch height in mouse vas deferens (MVD) at 1 uM concentration of compound; type: functional
Procedure, shortened: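 Vasa deferentia from male ICR mice (25-40 g), held in magnesium-free Krebs at 37 °C under 95% O₂/5% CO₂. Hung 15 min without tension, then under 0.5 g resting tension. Stimulated transmurally at 0.1 Hz, 2 ms pulses, supramaximal voltage. Twitch inhibition read 3 min after agonist, expressed relative to the pre-dose twitch height. Mean ± SEM.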

[3] = target: Delta-type opioid receptor (Rattus norvegicus, UniProt P33533); test: Binding affinity for rat brain Opioid receptor delta 1
Chain of Delta-type opioid receptor (P33533 whole entry): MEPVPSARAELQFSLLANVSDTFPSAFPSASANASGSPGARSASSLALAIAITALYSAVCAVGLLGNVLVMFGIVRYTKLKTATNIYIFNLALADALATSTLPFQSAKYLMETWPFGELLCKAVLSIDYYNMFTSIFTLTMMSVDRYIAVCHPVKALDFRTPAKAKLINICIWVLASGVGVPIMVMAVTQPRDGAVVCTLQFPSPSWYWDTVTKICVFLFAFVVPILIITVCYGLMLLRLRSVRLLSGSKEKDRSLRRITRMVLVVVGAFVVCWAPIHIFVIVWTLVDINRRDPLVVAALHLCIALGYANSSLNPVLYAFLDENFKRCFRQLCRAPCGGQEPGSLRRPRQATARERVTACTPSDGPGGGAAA
Procedure, shortened: (§2)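 Whole-brain membranes from adult Sprague-Dawley rats (250-300 g), homogenized at 0 °C in 50 mM Tris-HCl pH 7.4, centrifuged at 48 000g, and preincubated at 25 °C to strip endogenous ligand. Competition run for 3 h at 25 °C in Tris-HCl with BSA, bestatin, bacitracin, captopril and PMSF. Radioligand was [3H][4′-Cl-Phe4]DPDPE 0.75 nM for δ or [3H]DAMGO 1.0 nM for μ, with ≥10 analogue concentrations. Nonspecific binding defined with 10 µM naltrexone; each analogue tested ≥3 times.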

Mu-type opioid receptor = Mu-type opioid receptor (Rattus norvegicus, UniProt P33535); test: Binding affinity for rat brain Opioid receptor mu 1; procedure, shortened: as §2
Chain of Mu-type opioid receptor (P33535 whole entry): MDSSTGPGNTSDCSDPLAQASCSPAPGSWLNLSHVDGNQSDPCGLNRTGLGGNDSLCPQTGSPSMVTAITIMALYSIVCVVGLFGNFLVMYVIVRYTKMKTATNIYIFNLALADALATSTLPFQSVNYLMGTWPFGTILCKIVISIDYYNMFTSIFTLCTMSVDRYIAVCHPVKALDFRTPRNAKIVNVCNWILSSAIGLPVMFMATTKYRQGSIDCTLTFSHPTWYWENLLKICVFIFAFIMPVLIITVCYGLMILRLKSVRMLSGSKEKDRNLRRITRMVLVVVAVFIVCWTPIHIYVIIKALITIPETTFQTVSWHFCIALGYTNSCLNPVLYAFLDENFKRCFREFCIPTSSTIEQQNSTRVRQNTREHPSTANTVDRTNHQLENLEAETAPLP

Cavia porcellus [4] = species on record: Cavia porcellus; test: Evaluated for antagonist activity as the rightward fold shift of dose response curve of the known agonist PL-017 in Guinea pig ileum (GPI). 1-fold indicates no change in the dose response curve; type: functional; procedure, shortened: as §1

`C[C@@H](O)[C@H](NC(=O)[C@H]1NC(=O)[C@H]([C@@H](C)O)NC(=O)[C@H](CCCNC(=N)N)NC(=O)[C@@H](Cc2c[nH]c3ccccc23)NC(=O)[C@H](Cc2ccc(O)cc2)NC(=O)[C@@H](NC(=O)[C@H](N)Cc2ccccc2)CSSC1(C)C)C(N)=O` was tested, and the inhibition at 1 µM (Cavia porcellus [1]) was 4%, the PL-017 shift (Cavia porcellus [2]) was 55 and the inhibition at 1 µM (Mus musculus) was 17%.
`C[C@@H](O)[C@H](NC(=O)[C@H]1NC(=O)[C@H]([C@@H](C)O)NC(=O)[C@H](CCCN=C(N)N)NC(=O)[C@@H](Cc2c[nH]c3ccccc23)NC(=O)[C@H](Cc2ccc(O)cc2)NC(=O)[C@@H](NC(=O)[C@H](N)[C@@H](C)c2ccccc2)CSSC1(C)C)C(N)=O` [listing 1 of 2 here] was tested, and the IC50 [3] was 1.32 µM and the IC50 (Mu-type opioid receptor) was 21 nM.
With `C[C@@H](O)[C@H](NC(=O)[C@H]1NC(=O)[C@H]([C@@H](C)O)NC(=O)[C@H](CCCN=C(N)N)NC(=O)[C@@H](Cc2c[nH]c3ccccc23)NC(=O)[C@H](Cc2ccc(O)cc2)NC(=O)[C@@H](NC(=O)[C@H](N)[C@@H](C)c2ccccc2)CSSC1(C)C)C(N)=O` [listing 2 of 2 here] the inhibition at 1 µM (Cavia porcellus [1]) was 0%, the PL-017 shift (Cavia porcellus [2]) was 15 and the inhibition at 1 µM (Mus musculus) was 8%.
Work on `C[C@H](c1ccccc1)[C@@H](N)C(=O)N[C@H]1CSSC(C)(C)[C@@H](C(=O)N[C@H](C(N)=O)[C@@H](C)O)NC(=O)[C@H]([C@@H](C)O)NC(=O)[C@H](CCCN=C(N)N)NC(=O)[C@@H](Cc2c[nH]c3ccccc23)NC(=O)[C@H](Cc2ccc(O)cc2)NC1=O` [listing 1 of 2 here] yielded an IC50 [3] of 1.19 µM and an IC50 (Mu-type opioid receptor) of 20 nM.
In the case of `C[C@H](c1ccccc1)[C@@H](N)C(=O)N[C@H]1CSSC(C)(C)[C@@H](C(=O)N[C@H](C(N)=O)[C@@H](C)O)NC(=O)[C@H]([C@@H](C)O)NC(=O)[C@H](CCCN=C(N)N)NC(=O)[C@@H](Cc2c[nH]c3ccccc23)NC(=O)[C@H](Cc2ccc(O)cc2)NC1=O` [listing 2 of 2 here], the inhibition at 1 µM (Cavia porcellus [1]) is reported as 0%, the PL-017 shift (Cavia porcellus [2]) is reported as 19 and the inhibition at 1 µM (Mus musculus) is reported as 34%.
`C[C@H](c1c[nH]c2ccccc12)[C@H](N)C(=O)N[C@H]1CSSC(C)(C)[C@@H](C(=O)N[C@H](C(N)=O)[C@@H](C)O)NC(=O)[C@H]([C@@H](C)O)NC(=O)[C@H](CCCNC(=N)N)NC(=O)[C@@H](Cc2c[nH]c3ccccc23)NC(=O)[C@H](Cc2ccc(O)cc2)NC1=O` gave an IC50 [3] of 7.46 µM and an IC50 (Mu-type opioid receptor) of 3400 nM.
Compound `C[C@H](c1c[nH]c2ccccc12)[C@H](N)C(=O)N[C@H]1CSSC(C)(C)[C@@H](C(=O)N[C@H](C(N)=O)[C@@H](C)O)NC(=O)[C@H]([C@@H](C)O)NC(=O)[C@H](CCCN=C(N)N)NC(=O)[C@@H](Cc2c[nH]c3ccccc23)NC(=O)[C@H](Cc2ccc(O)cc2)NC1=O` has an inhibition at 1 µM (Cavia porcellus [1]) of 0%, a PL-017 shift (Cavia porcellus [2]) of 1 and an inhibition at 1 µM (Mus musculus) of 0%.
Work on `C[C@@H](O)[C@H](NC(=O)[C@H]1NC(=O)[C@H]([C@@H](C)O)NC(=O)[C@H](CCCN=C(N)N)NC(=O)[C@@H](Cc2c[nH]c3ccccc23)NC(=O)[C@H](Cc2ccc(O)cc2)NC(=O)[C@@H](NC(=O)[C@H](N)Cc2c[nH]c3ccccc23)CSSC1(C)C)C(N)=O` [listing 1 of 2 here] yielded an IC50 [3] of 3.53 µM and an IC50 (Mu-type opioid receptor) of 1.39 nM.
With `C[C@@H](O)[C@H](NC(=O)[C@H]1NC(=O)[C@H]([C@@H](C)O)NC(=O)[C@H](CCCN=C(N)N)NC(=O)[C@@H](Cc2c[nH]c3ccccc23)NC(=O)[C@H](Cc2ccc(O)cc2)NC(=O)[C@@H](NC(=O)[C@H](N)Cc2c[nH]c3ccccc23)CSSC1(C)C)C(N)=O` [listing 2 of 2 here] the inhibition at 1 µM (Cavia porcellus [1]) was 43%, the PL-017 shift (Cavia porcellus [2]) was 1 and the inhibition at 1 µM (Mus musculus) was 13.6%.
Work on `C[C@@H](O)[C@H](NC(=O)[C@H]1NC(=O)[C@H]([C@@H](C)O)NC(=O)[C@H](CCCNC(=N)N)NC(=O)[C@@H](Cc2c[nH]c3ccccc23)NC(=O)[C@H](Cc2ccc(O)cc2)NC(=O)[C@@H](NC(=O)[C@@H](N)[C@@H](C)c2ccccc2)CSSC1(C)C)C(N)=O` yielded an IC50 [3] greater than 15 µM and an IC50 (Mu-type opioid receptor) of 1500 nM.
Compound `C[C@@H](O)[C@H](NC(=O)[C@H]1NC(=O)[C@H]([C@@H](C)O)NC(=O)[C@H](CCCN=C(N)N)NC(=O)[C@@H](Cc2c[nH]c3ccccc23)NC(=O)[C@H](Cc2ccc(O)cc2)NC(=O)[C@@H](NC(=O)[C@@H](N)[C@@H](C)c2ccccc2)CSSC1(C)C)C(N)=O` has an inhibition at 1 µM (Cavia porcellus [1]) of 0%, a PL-017 shift (Cavia porcellus [2]) of 1 and an inhibition at 1 µM (Mus musculus) of 35%.
Compound `C[C@@H](O)[C@H](NC(=O)[C@H]1NC(=O)[C@H]([C@@H](C)O)NC(=O)[C@H](CCCN=C(N)N)NC(=O)[C@@H](Cc2c[nH]c3ccccc23)NC(=O)[C@H](Cc2ccc(O)cc2)NC(=O)[C@@H](NC(=O)[C@H]2Cc3c([nH]c4ccccc34)CN2)CSSC1(C)C)C(N)=O` [listing 1 of 2 here] has an IC50 [3] of 0.211 µM and an IC50 (Mu-type opioid receptor) of 173 nM.
`C[C@@H](O)[C@H](NC(=O)[C@H]1NC(=O)[C@H]([C@@H](C)O)NC(=O)[C@H](CCCN=C(N)N)NC(=O)[C@@H](Cc2c[nH]c3ccccc23)NC(=O)[C@H](Cc2ccc(O)cc2)NC(=O)[C@@H](NC(=O)[C@H]2Cc3c([nH]c4ccccc34)CN2)CSSC1(C)C)C(N)=O` [listing 2 of 2 here] showed an inhibition at 1 µM (Cavia porcellus [1]) of 18% and a PL-017 shift (Cavia porcellus [2]) of 1.2.
Work on `C[C@H](c1ccccc1)[C@H](N)C(=O)N[C@H]1CSSC(C)(C)[C@@H](C(=O)N[C@H](C(N)=O)[C@@H](C)O)NC(=O)[C@H]([C@@H](C)O)NC(=O)[C@H](CCCN=C(N)N)NC(=O)[C@@H](Cc2c[nH]c3ccccc23)NC(=O)[C@H](Cc2ccc(O)cc2)NC1=O` [listing 1 of 2 here] yielded an IC50 [3] of 13.2 µM and an IC50 (Mu-type opioid receptor) of 5420 nM.
Work on `C[C@H](c1ccccc1)[C@H](N)C(=O)N[C@H]1CSSC(C)(C)[C@@H](C(=O)N[C@H](C(N)=O)[C@@H](C)O)NC(=O)[C@H]([C@@H](C)O)NC(=O)[C@H](CCCN=C(N)N)NC(=O)[C@@H](Cc2c[nH]c3ccccc23)NC(=O)[C@H](Cc2ccc(O)cc2)NC1=O` [listing 2 of 2 here] yielded an inhibition at 1 µM (Cavia porcellus [1]) of 13%, a PL-017 shift (Cavia porcellus [4]) of 1 and an inhibition at 1 µM (Mus musculus) of 0%.
Compound `C[C@@H](O)[C@H](NC(=O)[C@H]1NC(=O)[C@H]([C@@H](C)O)NC(=O)[C@H](CCCNC(=N)N)NC(=O)[C@@H](Cc2c[nH]c3ccccc23)NC(=O)[C@H](Cc2ccc(O)cc2)NC(=O)[C@@H](NC(=O)[C@H](N)[C@@H](C)c2c[nH]c3ccccc23)CSSC1(C)C)C(N)=O` has an IC50 [3] of 7.48 µM and an IC50 (Mu-type opioid receptor) of 12.1 nM.
Work on `C[C@@H](O)[C@H](NC(=O)[C@H]1NC(=O)[C@H]([C@@H](C)O)NC(=O)[C@H](CCCN=C(N)N)NC(=O)[C@@H](Cc2c[nH]c3ccccc23)NC(=O)[C@H](Cc2ccc(O)cc2)NC(=O)[C@@H](NC(=O)[C@H](N)[C@@H](C)c2c[nH]c3ccccc23)CSSC1(C)C)C(N)=O` yielded an inhibition at 1 µM (Cavia porcellus [1]) of 0%, a PL-017 shift (Cavia porcellus [2]) of 68 and an inhibition at 1 µM (Mus musculus) of 0%.
`C[C@H](c1c[nH]c2ccccc12)[C@@H](N)C(=O)N[C@H]1CSSC(C)(C)[C@@H](C(=O)N[C@H](C(N)=O)[C@@H](C)O)NC(=O)[C@H]([C@@H](C)O)NC(=O)[C@H](CCCNC(=N)N)NC(=O)[C@@H](Cc2c[nH]c3ccccc23)NC(=O)[C@H](Cc2ccc(O)cc2)NC1=O` gave an IC50 [3] of 3.64 µM and an IC50 (Mu-type opioid receptor) of 18.7 nM.
For `C[C@H](c1c[nH]c2ccccc12)[C@@H](N)C(=O)N[C@H]1CSSC(C)(C)[C@@H](C(=O)N[C@H](C(N)=O)[C@@H](C)O)NC(=O)[C@H]([C@@H](C)O)NC(=O)[C@H](CCCN=C(N)N)NC(=O)[C@@H](Cc2c[nH]c3ccccc23)NC(=O)[C@H](Cc2ccc(O)cc2)NC1=O`, the inhibition at 1 µM (Cavia porcellus [1]) was 0%, the PL-017 shift (Cavia porcellus [2]) was 39 and the inhibition at 1 µM (Mus musculus) was 3.7%.
Work on `C[C@@H](O)[C@H](NC(=O)[C@H]1NC(=O)[C@H]([C@@H](C)O)NC(=O)[C@H](CCCNC(=N)N)NC(=O)[C@@H](Cc2c[nH]c3ccccc23)NC(=O)[C@H](Cc2ccc(O)cc2)NC(=O)[C@@H](NC(=O)[C@@H](N)[C@@H](C)c2c[nH]c3ccccc23)CSSC1(C)C)C(N)=O` yielded an IC50 [3] of 9.18 µM and an IC50 (Mu-type opioid receptor) of 1360 nM.
Compound `C[C@@H](O)[C@H](NC(=O)[C@H]1NC(=O)[C@H]([C@@H](C)O)NC(=O)[C@H](CCCN=C(N)N)NC(=O)[C@@H](Cc2c[nH]c3ccccc23)NC(=O)[C@H](Cc2ccc(O)cc2)NC(=O)[C@@H](NC(=O)[C@@H](N)[C@@H](C)c2c[nH]c3ccccc23)CSSC1(C)C)C(N)=O` has an inhibition at 1 µM (Cavia porcellus [1]) of 0%, a PL-017 shift (Cavia porcellus [2]) of 2.6 and an inhibition at 1 µM (Mus musculus) of 0%.
Compound `C[C@@H](O)[C@H](NC(=O)[C@H]1NC(=O)[C@H]([C@@H](C)O)NC(=O)[C@H](CCCN=C(N)N)NC(=O)[C@@H](Cc2c[nH]c3ccccc23)NC(=O)[C@H](Cc2ccc(O)cc2)NC(=O)[C@@H](NC(=O)[C@H]2Cc3ccccc3CN2)CSSC1(C)C)C(N)=O` (H-[dTic]CY[dW]RT[Pen]T-NH2; disulfide 2-7) has an inhibition at 1 µM (Cavia porcellus [1]) of 1%, a PL-017 shift (Cavia porcellus [2]) of 60 and an inhibition at 1 µM (Mus musculus) of 10%.
